# Assay results from PMC4654616 (ACS chemical biology, 2015).
# Where two headings read alike, the source gives them in different places.
# Tests used:
# [1] = test system: FAK phosphorylation in MDA-MB-231 cells; experiment: Western blot for phospho-FAK; assay type: cell-based, human
# Summary of the method: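 MDA-MB-231 lysates were made in RIPA buffer with protease and phosphatase inhibitors. Thirty micrograms of protein were resolved on 10% SDS-PAGE and transferred to nitrocellulose. Blots were probed overnight at 4 °C for total FAK, phospho-FAK (Y397) or actin. Dye-conjugated anti-mouse or anti-rabbit secondaries were detected by infrared fluorescence imaging.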
# uPAR•uPAATF interaction [2] = target: T1, uPAR•uPAATF interaction (Homo sapiens, UniProt Q03405); assay type: binding
# MDA-MB-231 cells [3] = experiment: MTT cell viability assay; assay type: cell-based, human; settings: MDA-MB-231, 100 µM
# Summary of the method: (§1)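 MDA-MB-231 cells were grown in DMEM with 10% FBS and 1% penicillin/streptomycin at 37 °C, 5% CO₂. Cells (10⁴/well) were plated overnight, then treated 3 days with test compound or DMSO control. MTT (20 µl of 5 mg/ml) was added for 2 h at 37 °C. Viable cells were quantified by absorbance at 570 nm with 630 nm reference.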
# MTT cell viability assay = assay type: cell-based, human; settings: human, MDA-MB-231 cells
# Summary of the method: as §1
# uPAR•uPAATF interaction [4] = target: T1, uPAR•uPAATF interaction; experiment: Microtiter-based ELISA for uPAR•uPAATF; assay type: binding
# Summary of the method: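 Wells were coated with uPA_ATF (2 µg·mL⁻¹ in PBS, 2 h, 4 °C) and blocked 1 h at room temperature. Purified uPAR lacking the GPI anchor (75 nM, PBS with 0.025% Triton X-100) was added with test compound for 30 min. Compound was screened at 50 µM or titrated 100 to 0.4 µM, with 1% DMSO final. After washing, bound uPAR was detected by biotinylated anti-uPAR antibody (1 h), streptavidin-HRP (20 min) and TMB/H₂O₂ with H₂SO₄ stop; n = 2.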
# [5] = target: VTN•uPAR•uPAATF interaction (Homo sapiens, UniProt Q03405); experiment: Microtiter-based ELISA for uPAR•VTN; assay type: binding
# Summary of the method: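 Full-length VTN (5 µg·mL⁻¹, carbonate buffer pH 9.6) was coated 12 h at 4 °C, then blocked 1 h at room temperature. Wells received 120 nM uPAR•uPA_ATF complex in PBS with 0.01% Triton X-100 plus test compound for 60 min. Compound was screened at 50 µM or titrated 100 to 0.4 µM, with 1% DMSO final. Bound uPAR was detected by biotinylated anti-uPAR antibody (1 h), streptavidin-HRP (20 min) and TMB/H₂O₂ with H₂SO₄ stop; n = 2.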
# MDA-MB-231 cells [6] = experiment: Boyden Matrigel invasion chamber assay; assay type: cell-based; settings: Homo sapiens, MDA-MB-231, 16 h, read-out: IC50 for MDA-MB-231 cell invasion
# Summary of the method: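 MDA-MB-231 cells were serum-starved 4 h. Matrigel inserts had fibronectin (30 ng µl⁻¹) coated on the underside overnight at 4 °C and were equilibrated 2 h in serum-free medium. The upper chamber received 5 × 10⁴ cells in 0.1% FBS medium with test compound or 1% DMSO. The lower chamber held 10% FBS medium with the same compound. After 16 h at 37 °C, invaded cells were methanol-fixed, hematoxylin-stained and counted in ten 200× fields; n = 3.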
# uPAR [7] = target: T2, uPAR (Homo sapiens, UniProt Q03405); experiment: Saturation transfer difference; assay type: binding; settings: 438 µM 7, uPAR 50 fold less
# [8] = target: uPAR•uPA binding on HEK-293-uPAR cells (Homo sapiens, UniProt Q03405); experiment: FACS analysis of FITC-conjugated uPA binding to HEK-293-uPAR cells; assay type: cell-based; settings: read-out: inhibition of uPA-FITC binding to uPAR (FACS)
# [9] = test system: Rac1 activation in MDA-MB-231 cells; experiment: Rac1 pull-down assay; assay type: cell-based, human
# uPAR [10] = target: T2, uPAR; experiment: Isothermal titration calorimetry of 7 against purified uPAR; assay type: binding
# uPAR [11] = target: T2, uPAR; experiment: Fluorescence polarization, displacement of AE147-FAM peptide from uPAR; assay type: binding
# Summary of the method: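 Test compound was serially diluted in DMSO, then in PBS with 0.01% Triton X-100 (final 100 µM to 0.046 µM). It was preincubated at least 15 min with uPAR before AE147-FAM peptide was added. Final levels were 320 nM uPAR, 100 nM peptide and 2% DMSO. Polarization was read at ex 485/em 530 nm in duplicate. Peptide-only and uPAR + peptide controls were run in quadruplicate.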
# T1 sequence (Q03405 23-305 limits assumed): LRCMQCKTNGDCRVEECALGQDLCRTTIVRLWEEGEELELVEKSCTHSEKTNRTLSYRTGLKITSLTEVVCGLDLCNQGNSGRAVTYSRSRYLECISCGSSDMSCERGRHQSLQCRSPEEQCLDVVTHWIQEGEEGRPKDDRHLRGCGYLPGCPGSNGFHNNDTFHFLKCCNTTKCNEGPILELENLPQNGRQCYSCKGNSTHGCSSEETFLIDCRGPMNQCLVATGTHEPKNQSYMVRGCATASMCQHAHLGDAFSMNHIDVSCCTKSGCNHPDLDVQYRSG
# T2 sequence (Q03405 23-305 limits assumed): as above
# VTN•uPAR•uPAATF interaction, sequence (Q03405 23-305 limits assumed): as above
# uPAR•uPA binding on HEK-293-uPAR cells, sequence (Q03405 23-305 limits assumed): as above
IC50 (uPAR•uPAATF interaction [2]) [µM],"IC50 (uPAR•uPAATF interaction [4]; IC50 for inhibition of uPAR•uPAATF interaction (ELISA), 75 nM uPAR, immobilized uPAATF) [µM]",IC50 [5] [µM],IC50 (MDA-MB-231 cells [6]) [µM],direct binding to uPAR (STD-NMR and ITC) (uPAR [7]),inhibition at 100 µM [8] [%],Kd (uPAR [10]) [µM],enthalpy (ΔH) (ITC) (uPAR [10]; 25 °C) [kcal/mol],entropy (ΔS) (ITC) (uPAR [10]; 25 °C) [kcal/mol],Ki (uPAR [11]) [µM],IC50 (uPAR•uPAATF interaction [4]) [µM],SMILES,FAK phosphorylation at Y397 [1],cytotoxicity (MDA-MB-231 cells [3]),"viability at 3 days, 100 µM (MTT cell viability assay) [%]",Rac1 activation [9]
12.9,18,32.8,35,binds directly to uPAR,~40,17.2,-6.4,0.01,–,–,"Cc1ccc(N2C(=O)C(O)=C(C(=O)c3ccc(Cl)cc3)C2c2cccc(F)c2)cc1Br (stereo not drawn) [Compound 7, 1-(3-bromo-4-methylphenyl)-4-(4-chlorobenzoyl)-5-(3-fluorophenyl)-3-hydroxy-1H-pyrrol-2(5H)-one]",significantly inhibited,not cytotoxic,> 80,inhibited Rac1 activation in a concentration-dependent manner
–,–,–,–,–,–,–,–,–,4.2,58,"CCCCCCOc1cccc(N2C(=O)C(O)=C(C(=O)c3ccccc3)C2c2ccc(CC)cc2)c1 (stereo not drawn) [Compound 1, 4-benzoyl-5-(4-ethylphenyl)-1-(3-(hexyloxy)phenyl)-3-hydroxy-1H-pyrrol-2(5H)-one]",–,–,–,–
